Several values for one entry are separate records, joined by “and”; a condition that tells them apart may be missing. Identical values can stand only once. Activity calls are given as the source filed them. Unless noted, no rule for the calls is given here.
Tests used:
[1] = target: Pantothenate synthetase (Mycobacterium tuberculosis (strain ATCC 25618 / H37Rv)) (UniProt P9WIL5); test: Coupled enzyme confirmation of inhibitors against recombinant Mtb PanC (AID 375); settings: coupled enzyme assay; at 10 µM, stronger effect = higher value;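 also: 0% = full reaction with vehicle and 100% = no enzyme background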
[2] = Her2 expression decrease, cell viability multiplex – SKBR3 breast tumor cells, AlphaScreen, ATP viability, primary screen (AID 461;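 active = Her2 level under about 52% in both replicate screens, with viability over 70% of control, limit read from the data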;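 as to Her2 level: lower value means less Her2 protein in the cells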;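 as to viability: percent of carrier control wells set as 100% viability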); settings: SKBR3 Her2 protein level, 18-24 h, measured here: SKBR3 viability, ATP luminescence, at 10 µM
[3] = target: Receptor tyrosine-protein kinase erbB-2 (Homo sapiens) (UniProt P04626); test: as above; settings: 18-24 h, at 10 µM, stronger effect = lower value
[4] = reduced viability of SK-BR-3 breast cancer cells – cell-based, 24 h, human, pilot screen (AID 572;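 active = viability at or below 10% of carrier control in both of two separate runs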;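 also: compound exposure lasted between 18 and 24 h rather than exactly 24 h; 100% = carrier-treated control wells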); settings: SK-BR-3 viability, CellTiter-Glo luminescence, at 10 µM, stronger effect = lower value
[5] = HUVEC growth inhibition – cell-based, human, primary screen (AID 575;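 active = viability at or below 30% in both replicate assays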;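 also: 100% = median of untreated cell wells with 0.1% DMSO on each plate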); settings: HUVEC proliferation, CellTiter-Glo luminescence, 72 h; at 10 µM; stronger effect = lower value
Method in brief: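 system = HUVEC primary cells | amount = 1250 cells/well | buffer or medium = supplemented EBM, 2% fetal bovine serum | dosing = single-point 10 µM, DMSO 0.1% final | times = 72 h compound incubation | detection = CTG luminescence | read-out = % viability relative to median vehicle-well signal on each plate | control set = vehicle and MePR control wells | format = collagen-coated 384-well format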

[6] = H69AR cell proliferation blockers – human, duplicate replicates, primary screen (AID 580;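 active = viability at or under a set limit in both replicates, limit being median viability minus 3 SD, cut at about 48% in these data, passing the limit was not always enough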;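 also: 100% = mean luminescence of untreated wells and 0% = no signal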); settings: H69AR lung tumor cells viability, ATP luminescence, 72 h; at 10 µM; stronger effect = lower value
[7] = MRP1 drug-resistance reversers in H69AR cells – cell-based, doxorubicin co-treatment, pilot screen (AID 601;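 active = viability loss from added drug above about 55%, and viability with drug at most 40%, in both replicates, limit read from the data, passing the limit was not always enough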); settings: CellTiter-Glo, 72 h, at 10 µM; for differential viability (reversal): stronger effect = higher value
[8] = yeast transport mutant growth inhibition pilot in 384-well plates, post-Golgi transport modulator project (AID 636; in the data active = inhibition above about 31%); settings: absorbance 615 nm, about 18 h, stronger effect = higher value
[9] = growth suppression of yeast trafficking mutant, preliminary HTS, modulators of trafficking downstream of Golgi apparatus project, 1536-format plate, OD 615 nm (AID 637; in the data active = inhibition above about 30%); settings: yeast transport mutant growth, absorbance 615 nm, 18 h; stronger effect = higher value
[10] = H69AR cells + 2 uM doxorubicin, measured here: viability with 2 uM doxorubicin, stronger effect = lower value
[11] = H69AR cells, compound alone cytotoxicity

Chain of Receptor tyrosine-protein kinase erbB-2 (Homo sapiens) (P04626 whole entry, looked up): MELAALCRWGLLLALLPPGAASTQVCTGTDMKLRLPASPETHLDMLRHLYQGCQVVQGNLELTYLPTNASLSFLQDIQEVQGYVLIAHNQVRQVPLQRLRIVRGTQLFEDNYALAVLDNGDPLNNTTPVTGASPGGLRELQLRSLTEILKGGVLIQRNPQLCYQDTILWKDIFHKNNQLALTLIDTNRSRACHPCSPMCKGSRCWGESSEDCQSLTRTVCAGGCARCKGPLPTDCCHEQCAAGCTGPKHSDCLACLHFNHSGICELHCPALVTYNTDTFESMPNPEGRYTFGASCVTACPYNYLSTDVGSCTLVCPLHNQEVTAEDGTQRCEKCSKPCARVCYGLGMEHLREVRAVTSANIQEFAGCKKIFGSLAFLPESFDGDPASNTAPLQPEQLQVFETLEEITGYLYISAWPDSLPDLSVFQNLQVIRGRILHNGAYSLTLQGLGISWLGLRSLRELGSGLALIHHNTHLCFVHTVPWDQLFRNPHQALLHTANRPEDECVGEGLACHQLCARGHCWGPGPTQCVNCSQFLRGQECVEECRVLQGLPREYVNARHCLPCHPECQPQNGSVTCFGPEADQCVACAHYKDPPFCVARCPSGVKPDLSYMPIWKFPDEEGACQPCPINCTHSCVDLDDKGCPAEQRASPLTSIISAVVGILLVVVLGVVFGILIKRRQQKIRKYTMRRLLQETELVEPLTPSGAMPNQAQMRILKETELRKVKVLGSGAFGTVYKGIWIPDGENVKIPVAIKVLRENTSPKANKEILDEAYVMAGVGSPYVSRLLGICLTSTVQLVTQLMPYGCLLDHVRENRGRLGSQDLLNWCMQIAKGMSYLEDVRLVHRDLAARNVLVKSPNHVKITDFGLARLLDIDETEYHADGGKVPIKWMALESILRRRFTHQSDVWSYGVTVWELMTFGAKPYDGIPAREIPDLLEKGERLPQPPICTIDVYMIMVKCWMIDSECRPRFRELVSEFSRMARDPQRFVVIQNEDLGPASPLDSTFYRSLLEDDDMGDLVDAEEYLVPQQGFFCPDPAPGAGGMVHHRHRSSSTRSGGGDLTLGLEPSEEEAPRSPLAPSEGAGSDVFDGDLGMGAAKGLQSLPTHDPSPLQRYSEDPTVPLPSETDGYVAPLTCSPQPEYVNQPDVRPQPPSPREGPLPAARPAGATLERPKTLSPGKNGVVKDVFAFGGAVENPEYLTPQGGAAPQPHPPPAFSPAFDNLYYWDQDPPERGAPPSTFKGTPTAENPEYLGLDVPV
Chain of Pantothenate synthetase (Mycobacterium tuberculosis (strain ATCC 25618 / H37Rv)) (P9WIL5 whole entry, looked up): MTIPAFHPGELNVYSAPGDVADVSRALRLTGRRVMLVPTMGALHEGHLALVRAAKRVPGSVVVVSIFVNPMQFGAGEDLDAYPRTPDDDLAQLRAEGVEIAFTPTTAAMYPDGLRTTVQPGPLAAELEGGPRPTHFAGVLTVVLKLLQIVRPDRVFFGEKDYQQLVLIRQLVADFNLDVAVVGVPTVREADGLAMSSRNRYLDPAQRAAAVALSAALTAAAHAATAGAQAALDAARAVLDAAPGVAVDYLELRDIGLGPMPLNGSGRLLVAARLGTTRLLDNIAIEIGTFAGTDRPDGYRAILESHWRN

SMILES	inhibition [1]	viability [2] [%]	Her2 level [3]	viability [4]	viability [5]	viability [6]	differential viability (reversal) ([7]; H69AR cells + 2 uM doxorubicin)	viability [7, 10]	viability [7, 11]	inhibition [8]	inhibition [9]
O=S(=O)(c1cccc2nsnc12)N1CCN(c2ncccn2)CC1	0% (inactive)										
Cc1ccc(-n2ncc3c(N4CCN(c5ccc(F)cc5)CC4)ncnc32)c(C)c1	6% (inactive)										
CN(C)c1oc(-c2ccccc2Cl)nc1C#N	4% (inactive)										
O=C(Cn1c2c(c(-c3ccccc3Cl)cc1=O)CCC2)N1CCC2(CC1)OCCO2	6% (inactive)	102	115% (inactive)	102% (inactive)	108% (inactive)	96.8% (inactive)	-15.4% (inactive)	112%	96.8%	-1.18% (inactive)	-6.61% (inactive)
Cc1ccc(C2SCC(=O)Nc3c2c(=O)[nH]n3C2CCOC(C)(C)C2)cc1 (configuration not stated)	0% (inactive)	100	92% (inactive)	100% (inactive)	90.9% (inactive)	98.2% (inactive)	11.2% (inactive)	87%	98.2%	-5.66% (inactive)	5.83% (inactive)
CCn1nc(-c2ccccc2)nc2c(=O)n(C)c(=O)nc1-2	0% (inactive)	106	93% (inactive)	106% (inactive)	2.75% (active)	1.38% (active)	0.5% (inactive)	0.875%	1.38%	98.4% (active)	100% (active)
CC(C)=CCSc1nnc([C@@H](N)Cc2c[nH]c3ccccc23)o1	7% (inactive)	102	110% (inactive)	102% (inactive)	75.4% (inactive)	94% (inactive)	2.83% (inactive)	91.2%	94%	-0.27% (inactive)	-8.39% (inactive)
O=C(c1ccncc1)C12CN3CN(CN(C3)C1)C2	0% (inactive)	115	114% (inactive)	115% (inactive)	97.6% (inactive)	89.5% (inactive)	5.16% (inactive)	84.4%	89.5%	-3.25% (inactive)	-2.5% (inactive)
CC[C@@H]1C(=O)OC[C@@H]1Cc1cncn1C	0% (inactive)	94	107% (inactive)	94% (inactive) and 104% (inactive)	101% (inactive) and 91.9% (inactive)	102% (inactive) and 96% (inactive)	12.4% (inactive) and -2.8% (inactive)	89.8% and 98.8%	102% and 96%		

— PubChem BioAssay
